Columns and labels:
[1] = tested on: Jurkat; assay: Percent Inhibition of Ca+2 influx in jurkat T cells at 50 uM concentration; format: functional; details: Homo sapiens
Method in brief: (§1)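 Jurkat cells loaded with 2 μM Fluo-3 AM plus Pluronic F127 for 1 h at room temperature, washed, resuspended in HBSS with 10 mM HEPES pH 7.5. 4 × 10^6 cells per cuvette equilibrated to 37 °C; compound added 80 s before TCR cross-linking with 2 μg mouse anti-human CD3. Cytoplasmic calcium followed by fluorescence over time; EC50 from percent of control fluorescence at six doses.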

[2] = tested on: Jurkat; assay: Percent inhibition of Ca+2 influx in jurkat T cells at 50 uM concentration; format: functional; details: Homo sapiens; method in brief: as §1
[3] = Inhibition of IL-2 production in CD4+T cells; format: functional, cell-based; details: Homo sapiens, CD4+ T cell
Method in brief: (§2)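 Purified human CD4+ T cells (5 × 10^4/well) in RPMI 1640 with 1% FBS. Compound diluted from DMSO stock, preincubated 1 h at 37 °C. Cells activated with 0.12 ng/well anti-CD3, 100 ng/well anti-CD28 and anti-mouse IgG magnetic beads, then incubated overnight at 37 °C, 5% CO2. Secreted IL-2 in supernatant measured by ELISA.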

[4] = organism: Homo sapiens; assay: Percent permeated in 3 hours in Caco-2 model; format: ADME, organism-based; details: caco-2, 3 h
Method in brief: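 Caco-2 monolayers on collagen-coated polycarbonate filters, grown up to 25 days (passages 23–50). Cells equilibrated in HBSS pH 7.4 for 30 min at 37 °C. Drug applied apically at 0.01–0.1 mM final in HBSS at 37 °C, 5% CO2. Basolateral samples taken at intervals; cumulative amount plotted against time. Mannitol used to check monolayer integrity; mass balance >90%; at least triplicates.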

[5] = Inhibition of proliferation of CD4+T cells; format: functional, cell-based; details: Homo sapiens, CD4+ T cell
Method in brief: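 Human CD4+ T cells, 5 × 10^4/well, preincubated with compound for 1 h at 37 °C. Stimulated with anti-CD3, anti-CD28 and anti-mouse IgG beads. Pulsed 48 h after activation with 0.5 μCi/well [3H]-thymidine, incubated a further 18 h at 37 °C, harvested, and incorporated radioactivity counted.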

[6] = target: Tyrosine-protein kinase Lck (Homo sapiens, UniProt P06239); assay: Binding affinity for p56lck SH2 domain site
[7] = tested on: Jurkat; assay: Inhibition of Ca+2 influx in jurkat T cells; format: functional, cell-based; details: Homo sapiens; method in brief: as §1
[8] = Inhibition of IL-2 production from CD4+T cells; format: functional, cell-based; details: Homo sapiens, CD4+ T cell; method in brief: as §2

Chain of Tyrosine-protein kinase Lck (P06239 whole entry, the tested form may be a part): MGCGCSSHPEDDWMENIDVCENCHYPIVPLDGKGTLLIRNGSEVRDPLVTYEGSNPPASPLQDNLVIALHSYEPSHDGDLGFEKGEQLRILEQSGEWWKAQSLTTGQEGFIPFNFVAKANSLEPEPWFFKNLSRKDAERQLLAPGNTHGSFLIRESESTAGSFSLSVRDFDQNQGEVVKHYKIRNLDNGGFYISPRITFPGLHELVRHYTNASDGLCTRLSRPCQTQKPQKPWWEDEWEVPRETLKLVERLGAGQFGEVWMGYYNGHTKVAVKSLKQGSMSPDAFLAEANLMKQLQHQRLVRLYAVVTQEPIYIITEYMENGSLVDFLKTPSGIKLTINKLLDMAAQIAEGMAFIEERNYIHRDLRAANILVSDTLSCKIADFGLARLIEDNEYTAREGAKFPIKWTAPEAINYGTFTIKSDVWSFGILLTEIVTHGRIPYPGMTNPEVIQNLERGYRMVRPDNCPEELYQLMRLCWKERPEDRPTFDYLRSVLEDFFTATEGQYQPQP

| SMILES | inhibition at 50 µM [1] [%] | inhibition at 50 µM [2] [%] | EC50 [3] [µM] | Permeated [4] [%] | EC50 [5] [µM] | Kd [6] [µM] | EC50 [7] [µM] | EC50 [8] [µM] |
| --- | --- | --- | --- | --- | --- | --- | --- | --- |
| COc1ccc(Cn2ccc(C)c(NC(=O)[C@@H](Cc3ccc(C(C)(C)C(=O)O)cc3)NC(=O)C(C)(C)c3ccc4ccccc4c3)c2=O)cc1 | 57 | 29 | 11.3 | 16 | 16.6 |  |  |  |
| COc1ccc(Cn2cccc(NC(=O)C(Cc3ccc(CC(=O)O)cc3)NC(=O)Cc3cccc4ccccc34)c2=O)cc1 (centres undefined) |  |  |  | 1.3 |  | 23 |  |  |
| COc1ccc(Cn2ccc(C)c(NC(=O)[C@H](Cc3ccc(C(C)(C)C(=O)O)cc3)NC(=O)C(C)(C)c3ccc4ccccc4c3)c2=O)cc1 |  |  |  | 21 | 8.7 |  | 10.1 | 9.4 |
| COc1ccc(CNC(=O)[C@H](CCC(=O)O)NC(=O)[C@H](Cc2ccc(CC(=O)O)cc2)NC(=O)Cc2cccc3ccccc23)cc1 |  |  |  | 0.3 |  |  | > 100 |  |
| COc1ccc(Cn2ccc(C)c(NC(=O)C(Cc3ccc(CC(=O)O)cc3)NC(C)=O)c2=O)cc1 (centres undefined) |  |  |  | 0.4 |  | 7 |  |  |
| COc1ccc(Cn2ccc(C)c(NC(=O)C(Cc3ccc(CC(=O)O)cc3)NC(=O)Cc3cccc4ccccc34)c2=O)cc1 (centres undefined) |  |  |  | 0.3 |  | 1.3 | > 100 |  |
| COc1ccc(Cn2ccc(C)c(NC(=O)C(Cc3ccc(C(C)(C)C(=O)O)cc3)NC(=O)Cc3cccc4ccccc34)c2=O)cc1 (racemic) |  |  |  | 0.4 |  | 1.2 | 51 |  |
| COc1ccc(Cn2ccc(C)c(NC(=O)C(Cc3ccc(C(C)(C)C(=O)O)cc3)NC(=O)Cc3ccc4ccccc4c3)c2=O)cc1 (racemic) |  |  |  | 0.6 |  | 0.28 | 30.5 |  |

Reference: ChEMBL document CHEMBL1134536, “Nonpeptidic, monocharged, cell permeable ligands for the p56lck SH2 domain” (J Med Chem, 2001)
